According to ChEMBL document CHEMBL4400568, “The design of 1,4-naphthoquinone derivatives and mechanisms underlying apoptosis induction through ROS-dependent MAPK/Akt/STAT3 pathways in human lung cancer cells” (Bioorg Med Chem, 2019):
Active and inactive are the calls of the source. The rule behind the calls is not given here.

Key:
[1] = Cytotoxicity against human QSG7701 cells assessed as reduction in cell viability after 24 hrs by MTT assay; assay type: cell-based
How it was run: (§1)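 Log-phase cells seeded at 1 × 10⁴ per well. Lung cancer lines (A549, NCI-H23, NCI-H460) and normal lines (IMR-90, QSG-7701, HEK-293A) each exposed to 1, 3, 10, 30 and 100 μM for 24 h. MTT (5 mg/mL stock) added for 2 h at 37°C, formazan dissolved in DMSO, absorbance read at 490 nm. Three independent experiments, mean ± SD.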

A549 [2] = experiment: Induction of apoptosis in human A549 cells assessed as early apoptotic cells at 3 uM after 6 hrs by Annexin V-FITC/propidium iodide staining-based flow cytometric analysis (reference value: 2.73%); assay type: functional
A549 [3] = experiment: Induction of apoptosis in human A549 cells assessed as early apoptotic cells at 3 uM after 12 hrs by Annexin V-FITC/propidium iodide staining-based flow cytometric analysis (reference value: 2.73%); assay type: functional
A549 [4] = experiment: Induction of apoptosis in human A549 cells assessed as late apoptotic cells at 3 uM after 12 hrs by Annexin V-FITC/propidium iodide staining-based flow cytometric analysis (reference value: 4.52%); assay type: functional
A549 [5] = experiment: Induction of apoptosis in human A549 cells assessed as late apoptotic cells at 3 uM after 6 hrs by Annexin V-FITC/propidium iodide staining-based flow cytometric analysis (reference value: 4.52%); assay type: functional
NCI-H23 = experiment: Cytotoxicity against human NCI-H23 cells assessed as reduction in cell viability after 24 hrs by MTT assay; assay type: functional, cell-based; how it was run: as §1
IMR-90 = experiment: Cytotoxicity against human IMR90 cells assessed as reduction in cell viability after 24 hrs by MTT assay; assay type: cell-based; settings: imr-90, 24 h; how it was run: as §1
A549 [6] = experiment: Induction of apoptosis in human A549 cells assessed as early apoptotic cells at 3 uM after 3 hrs by Annexin V-FITC/propidium iodide staining-based flow cytometric analysis (reference value: 2.73%); assay type: functional
NCI-H460 = experiment: Cytotoxicity against human NCI-H460 cells assessed as reduction in cell viability after 24 hrs by MTT assay; assay type: functional, cell-based; how it was run: as §1
A549 [7] = experiment: Induction of apoptosis in human A549 cells assessed as late apoptotic cells at 3 uM after 24 hrs by Annexin V-FITC/propidium iodide staining-based flow cytometric analysis (reference value: 4.52%); assay type: functional
A549 [8] = experiment: Induction of apoptosis in human A549 cells assessed as early apoptotic cells at 3 uM after 24 hrs by Annexin V-FITC/propidium iodide staining-based flow cytometric analysis (reference value: 2.73%); assay type: functional
[9] = Cytotoxicity against HEK293A cells assessed as reduction in cell viability after 24 hrs by MTT assay; assay type: cell-based; settings: human, hek293-a; how it was run: as §1
A549 [10] = experiment: Induction of apoptosis in human A549 cells assessed as late apoptotic cells at 3 uM after 3 hrs by Annexin V-FITC/propidium iodide staining-based flow cytometric analysis (reference value: 4.52%); assay type: functional

O=c1[nH]cc(F)c(=O)[nH]1 [FLUOROURACIL]
Activity [1]: Toxic | Activity (A549 [2]): 10.68% | Activity (A549 [3]): 13.87% | Activity (A549 [4]): 5.83% | Activity (A549 [5]): 4.6% | Activity (NCI-H23): Active | Activity (IMR-90): Toxic | Activity (A549 [6]): 7.91% | Activity (NCI-H460): Active | Activity (A549 [7]): 4.22% | Activity (A549 [8]): 23.86% | Activity [9]: Toxic | Activity (A549 [10]): 4.75%
